Screening results deposited in PubChem BioAssay by The Scripps Research Institute Molecular Screening Center.
Rows were chosen to be rich in hits. Some 2.5% of all compounds tested hit in one or more screens of this group.
OX1R antag-1 = antagonists of human orexin 1 receptor (OX1R); inhibition, % at 6.6 µM; actives 1.8% (n = 330,000); OX1R-expressing cells, FRET antagonist read-out; in the data active means inhibition mostly above about 38%, no sharp cut-off; inactive means mostly below about 40%
Target sequence (O43613 whole entry, looked up): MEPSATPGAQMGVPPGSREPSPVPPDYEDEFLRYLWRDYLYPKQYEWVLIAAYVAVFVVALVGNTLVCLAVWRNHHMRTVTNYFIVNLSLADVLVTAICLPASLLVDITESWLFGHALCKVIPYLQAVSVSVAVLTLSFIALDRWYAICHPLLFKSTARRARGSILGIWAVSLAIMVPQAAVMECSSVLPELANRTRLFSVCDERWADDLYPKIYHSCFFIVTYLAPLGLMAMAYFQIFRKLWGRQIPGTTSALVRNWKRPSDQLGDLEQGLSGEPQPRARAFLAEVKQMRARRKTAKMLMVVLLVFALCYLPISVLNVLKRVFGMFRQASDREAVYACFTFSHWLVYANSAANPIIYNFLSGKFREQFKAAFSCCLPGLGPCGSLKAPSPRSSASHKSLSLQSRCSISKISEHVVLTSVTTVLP
OX1R antag-2 = OX1R (HCRTR1) antagonists, primary screen, fluorescence, CHO/OX1R cells, Fluo-8 calcium, orexin A; Orexin/Hypocretin receptor type 1 (Homo sapiens), O43613; Fluo-8 calcium fluorescence; inhibition, % at 5 µM; actives 0.43% (n = 330,000);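 active means inhibition above its plate's threshold, mean inhibition of all tested compounds on the plate plus 3 SD, cut at about 37% in these data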
CHO parental Ca = ATP-evoked calcium signal inhibitors, parental CHO, primary screen, counter-screen for OX1R antagonist project, cell-based, fluorescence, Fluo-8 calcium dye; parental CHO-K1, ATP-induced calcium, Fluo-8 fluorescence; inhibition, % at 5.6 µM; actives 0.63% (n = 330,000); AID 463079, 2010;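 active means inhibition above that plate's mean sample inhibition plus 3 SD, cut at about 26% in these data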
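Material: Parental CHO cells | Reagent: ATP | Compound dosing: Single nominal dose of 5.6 µM per compound | Detection: Intracellular calcium via Fluo-8 no-wash fluorescent dye | Read-out: % inhibition of ATP-induced calcium mobilization | Benchmarks: Low control ATP plus DMSO, high control DMSO only | Replicates: Singlicate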
TRPML3 ag = human TRPML3 channel agonists, primary screen, cell-based, HEK293 TRPML3-YFP, Fluo-8 calcium fluorescence, 3 µM; activation, % at 3 µM; Mucolipin-3 (Homo sapiens), Q8TDD5; 100% = the carbachol control signal; actives 0.29% (n = 220,000);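 active means activation above its plate's cutoff, the mean activation of the plate's test wells plus 3 SD, cut at about 12% in these data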
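Material: TRPML3-YFP stable HEK293 cells | Dosing: One concentration, 3 µM nominal, 0.3% DMSO | Timing: 125 s total fluorescence read per well | Technique: Fluo-8 calcium dye fluorescence, ex 470-495, em 515-575 nm | Measure: Percent activation from peak-to-basal fluorescence ratio, scaled between DMSO and carbachol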
TRPN1 ag = zebrafish TRPN1 channel agonists, primary screen, cell-based, HEK293, calcium fluorescence; transient receptor potential cation channel N1 (TRPN1/NompC), Danio rerio; HEK293 zebrafish TRPN1-YFP, Fluo-8 calcium fluorescence; 100% = response to 87 µM carbachol; activation, % at 3 µM; actives 0.18% (n = 220,000);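 active means activation above its plate's cutoff, the mean activation of test wells on that plate plus 3 SD, cut at about 19% in these data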
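Control set: carbachol 87 µM as high control, DMSO as low control; system: HEK293 stable line with zebrafish TRPN1-YFP; read-out: % activation versus carbachol response; detection: intracellular calcium fluorescence with Fluo-8; doses: single test compound dose, 3 µM nominal, 0.3% DMSO; schedule: dye 1 h 37 °C plus 30 min RT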
A number is an active result; 0 = inactive; - = no result given.

SMILES	OX1R antag-1	OX1R antag-2	CHO parental Ca	TRPML3 ag	TRPN1 ag
CCOc1ccccc1C(=O)NCC(=O)O	0	0	0	0	0
CN(c1cccc(NC(=O)Nc2cccc(Cl)c2)c1)S(C)(=O)=O	98	72	73	0	0
Cc1ccc(OCC(=O)NCCc2c[nH]c3ccccc23)cc1	0	0	0	0	0
COc1ccc(-c2noc(CCCCC(=O)N3CCN(c4cc(C)ccc4C)CC3)n2)cc1	38	75	74	-	-
CC1(S(=O)(=O)O)CC(=O)c2ccccc2C1=O (centres undefined)	60	0	0	-	-
Clc1ccc2[nH]c3c(N4CCC5(CC4)OCCO5)ncnc3c2c1	81.5	0	0	0	0
O=C(O)c1cc(S(=O)(=O)N2CCN(C(=O)c3ccco3)CC2)c(Cl)cc1Cl	0	0	0	-	-
Cc1ccc(CNc2ncnc3cc(Cl)ccc23)cc1	0	0	35	-	-
CCc1nc(Nc2ccc(OC)c(OC)c2)c2nnn(Cc3ccccc3Cl)c2n1	0	0	30	0	0
O=C(Cc1c(F)c(F)c(F)c(F)c1F)Nc1nc(-c2ccccc2)cs1	48	0	48	-	-
O=C(CNCc1ccccc1)Nc1ccc(Cl)cc1	0	0	0	-	-
COC(=O)c1c(C)[nH]c(C)c1C(=O)c1ccccc1Cc1ccccc1	46.8	0	0	-	-
Cc1nnc(SCC(=O)Nc2nc(-c3ccccc3)cs2)n1N	0	0	0	0	0
N#Cc1cc2c(=O)n3ccccc3nc2n(Cc2cccnc2)c1=N	-	-	-	0	0
Cc1ccc(C2c3c(C)nn(-c4ccc([N+](=O)[O-])cc4)c3N=C3C(=O)Nc4ccccc4N32)cc1 (centres undefined)	0	0	0	33	26
Cc1cc(C)c(C#N)c(SCc2nnc(-c3ccccc3[N+](=O)[O-])o2)n1	0	0	0	0	0
Cn1nnnc1SCc1csc(Nc2ccccc2)n1	0	0	0	0	0
C#CCOCCOCCOCCNc1nc(N2CCN(C(=O)C([C@@H](C)CC)n3cc(C(N)COC(=O)C(F)(F)F)nn3)CC2)nc(N2CCN(C(=O)[C@H](CCCCN)n3cc(C(N)[C@H](C)CC)nn3)CC2)n1 (some centres undefined)	0	0	0	-	-
O=C(COC(=O)c1cccs1)Nc1nnc(-c2ccccc2)o1	0	0	0	-	-
Cc1ccc(S(=O)(=O)N/N=C/c2ccc3nccnc3c2)cc1	0	0	0	0	0
CCC(C)N(CCNC(=O)c1ccc2c(c1)NC(=O)c1ccccc1S2)C1CCCCC1 (centres undefined)	0	0	0	-	-
CCCCCCCCC#Cc1nc(C)ccc1OC	0	0	48	-	-
CN(C)c1ccc(/C=C2\SC(=S)N(Nc3ncc(C(F)(F)F)cc3Cl)C2=O)cc1	0	100.3	75.8	0	0
O=c1c(/C=N/O)c(Nc2ccccc2)nc2ccccn12	72.9	0	0	0	0
CCOCCCn1c(=NC(=O)c2ccco2)c(C(=O)OCC)cc2c(=O)n3cccc(C)c3nc21	0	0	0	0	0
SMILES	OX1R antag-1	OX1R antag-2	CHO parental Ca	TRPML3 ag	TRPN1 ag
COc1cc(OC)c(C(=O)O/N=C(\N)c2ccc(C)cc2)cc1OC	36	0	0	-	-
O=C(Nc1cccc(-c2nc3ccccc3o2)c1)c1cccnc1	65.3	0	0	0	0
Cc1ccc(CN(C)C(=O)CN2C(=O)NC(c3ccccc3)(c3ccccc3)C2=O)c(C)c1	0	0	0	-	-
O=C(O)c1ccc(/C=C/c2nc3ccccc3c(=O)[nH]2)cc1	0	0	0	-	-
O=C(Nc1ccc(-c2nc3ccccc3[nH]2)cc1)c1ccccc1NS(=O)(=O)c1ccc(F)cc1	53	0	0	0	0
O=C(NCCOCCNC(=O)OCc1ccccc1)OCc1ccccc1	0	0	0	0	0
Cc1cc2nc(N3CCN(C(=O)c4ccco4)CC3)sc2cc1C	0	0	0	-	-
CN1CCN(CCCNC(=O)CCN2C(=O)COc3ccccc32)CC1	0	0	0	-	-
CC(=O)Nc1cccc(NC(=O)CSc2nnc3ccc(-c4cccnc4)nn23)c1	75	0	0	-	-
O=C(CSc1nnc(Cc2ccccc2)n1-c1ccccc1)NNC(=O)Cc1ccccc1	57	0	0	0	0
COc1ccc(NS(=O)(=O)c2ccc(-c3cnc(C4CC4)o3)cc2)cc1OC	0	0	55.3	-	-
CC(C)OC(=O)CSc1nnc(-c2ccc([N+](=O)[O-])cc2)o1	65	0	0	0	0
COc1cccc(C(=O)Nc2cccc(-c3nc4ncccc4o3)c2C)c1	0	0	0	0	0
Cc1ccccc1-n1c(SCc2csc(Nc3ccccc3)n2)nnc1-c1cccnc1	69	0	0	0	0
CC1CC(C)CN(CCCNC(=O)CCC(=O)N2CCOc3ccccc32)C1 (centres undefined)	0	0	0	-	-
Cc1ccc(CCNC(=O)CN(c2cc(C)cc(C)c2)S(=O)(=O)c2c(C)noc2C)cc1	0	0	0	-	-
Cc1cccc(C)c1NC(=O)c1ccc([N+](=O)[O-])s1	0	0	0	0	0
COc1ccc(CNC(=O)c2ccc(CS(=O)c3ccccc3)o2)cc1 (centres undefined)	0	0	0	-	-
c1coc(CN(Cc2ccco2)c2ncnc3c2oc2ccccc23)c1	0	0	36	0	0
O=C(CSc1nnc2ccc(-c3ccncc3)nn12)Nc1ccc(F)cc1	61	0	0	-	-
O=C(CSc1cccc2cccnc12)Nc1ccc(S(=O)(=O)N2CCOCC2)cc1	0	0	38	0	0
O=C(O)CN1C(=O)C(=O)N(Cc2cccc(F)c2)C1=O	0	0	0	-	-
O=C(CCSc1nc2ccccc2s1)N/N=C/c1c(O)ccc2ccccc12	60.9	0	0	0	0
CCOC(=O)C1CCN(C(=O)COc2ccc3c(C)cc(=O)oc3c2)CC1	0	0	0	-	-
O=c1[nH]c2ccccc2[nH]c1=O	0	0	0	0	0
O=[N+]([O-])c1ccc(N2CCOCC2)cc1O	42	0	0	0	0
COc1ccc(Cl)cc1C(=O)NNC(=O)CSc1nncn1C	0	0	0	-	-
CN(Cc1ccc(Cl)cc1)C(=O)c1ccc(S(=O)(=O)NCc2ccco2)cc1	33.9	0	0	-	-
Cc1ccc(S(=O)(=O)N2CCN(C(=O)CN3C(=O)c4ccc([N+](=O)[O-])cc4C3=O)CC2)cc1C	0	0	0	-	-
Cc1ccc(C(=O)Nc2ccc3c(c2)C(=O)N(CC2CCCO2)C3=O)cc1 (centres undefined)	0	0	0	-	-
